From ChEMBL document CHEMBL5303300, “EUbOPEN Chemogenomics Library - Multiplex” (2023)
Values joined by “and” are separate entries in the source; they are usually repeats but may differ in a detail not shown here. Identical values can stand only once.

Tested on: Fibroblast
Test: Multiplex assay against human fibroblast
Type: toxicity, cell-based
Settings: number of replicates 2
Method in brief: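 Hoechst33342, BioTracker Green Microtubule Cytoskeleton Dye, MitoTracker Red and Annexin V Alexa Fluor 680 were added to live cells at seeding, and imaging on a CQ1 microscope at 37°C and 5% CO2 followed compound addition. Gating by CellPathfinder machine learning separated cells into Hoechst high-intensity objects or normal cells, then normal cells into healthy, pyknosed or fragmented nuclei, then pyknosed cells into mitotic or apoptotic. Per cents of healthy-nucleus cells are reported for the tubulin, mitochondrial-mass and membrane-permeability phenotypes.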

[1] = 12 h, 1 µM, compound concentration 1 uM
[2] = 12 h, 10 µM, compound concentration 10 uM
[3] = 24 h, 1 µM, compound concentration 1 uM
[4] = 24 h, 10 µM, compound concentration 10 uM
[5] = 48 h, 1 µM, compound concentration 1 uM
[6] = 48 h, 10 µM, compound concentration 10 uM

Q: With NC(=O)c1ccc(-c2nc(-c3ccc4c(c3)OCCO4)c(-c3ccccn3)[nH]2)cc1 as the compound, how does the “Population Apoptotic (%)” value [1] read?
A: The value was 31% and 28%.

Q: What about the “Population Fragmented Nuclei (%)” value [1] of the same compound?
A: The value was 5%.

Q: What about the “Population Healthy Nuclei (%)” value [1] of the same compound?
A: Its value is 81% and 72%.

Q: What about the “Population Hoechst High Intensity Objects (%)” value [1] of the same compound?
A: Its value is 0%.

Q: What about the “Population Membrane Permeable-Phenotype (%)” value [1] of the same compound?
A: Its value is 8% and 4%.

Q: And the “Population Mitochondria Different-Phenotype (%)” value [1]?
A: The value was 0% and 2%.

Q: And the “Population Mitotic Cells (%)” value [1]?
A: Its value is 68% and 71%.

Q: What about the “Population Normal (%)” value [1] of the same compound?
A: The value was 100%.

Q: And the “Population Pyknosed Nuclei (%)” value [1]?
A: The value was 13% and 22%.

Q: And the “Population Tubulin-Different-Phenotype (%)” value [1]?
A: Its value is 15% and 6%.

Q: What about the “Total Cell Count” value [1] of the same compound?
A: The value was 265 and 208.

Q: And the “Population Apoptotic (%)” value [2]?
A: Its value is 26% and 17%.

Q: And the “Population Fragmented Nuclei (%)” value [2]?
A: Its value is 10% and 18%.

Q: And the “Population Healthy Nuclei (%)” value [2]?
A: Its value is 57% and 67%.

Q: And the “Population Hoechst High Intensity Objects (%)” value [2]?
A: Its value is 0%.

Q: What about the “Population Membrane Permeable-Phenotype (%)” value [2] of the same compound?
A: Its value is 1% and 3%.

Q: What about the “Population Mitochondria Different-Phenotype (%)” value [2] of the same compound?
A: Its value is 0% and 1%.

Q: What about the “Population Mitotic Cells (%)” value [2] of the same compound?
A: The value was 73% and 82%.

Q: And the “Population Normal (%)” value [2]?
A: The value was 100%.

Q: And the “Population Pyknosed Nuclei (%)” value [2]?
A: The value was 32% and 13%.

Q: What about the “Total Cell Count” value [2] of the same compound?
A: Its value is 187 and 209.

Q: What about the “Population Apoptotic (%)” value [3] of the same compound?
A: Its value is 50% and 53%.

Q: What about the “Population Fragmented Nuclei (%)” value [3] of the same compound?
A: Its value is 9% and 11%.

Q: And the “Population Healthy Nuclei (%)” value [3]?
A: The value was 83% and 67%.

Q: And the “Population Hoechst High Intensity Objects (%)” value [3]?
A: The value was 0%.

Q: And the “Population Membrane Permeable-Phenotype (%)” value [3]?
A: Its value is 4% and 2%.

Q: And the “Population Mitochondria Different-Phenotype (%)” value [3]?
A: The value was 0%.

Q: What about the “Population Mitotic Cells (%)” value [3] of the same compound?
A: Its value is 50% and 46%.

Q: And the “Population Normal (%)” value [3]?
A: Its value is 100% and 99%.

Q: And the “Population Tubulin-Different-Phenotype (%)” value [3]?
A: The value was 12% and 5%.

Q: And the “Total Cell Count” value [3]?
A: Its value is 287 and 229.

Q: What about the “Population Apoptotic (%)” value [4] of the same compound?
A: Its value is 37% and 14%.

Q: What about the “Population Fragmented Nuclei (%)” value [4] of the same compound?
A: Its value is 12% and 24%.

Q: What about the “Population Healthy Nuclei (%)” value [4] of the same compound?
A: The value was 70% and 69%.

Q: And the “Population Hoechst High Intensity Objects (%)” value [4]?
A: Its value is 0%.

Q: And the “Population Membrane Permeable-Phenotype (%)” value [4]?
A: The value was 2%.

Q: What about the “Population Mitochondria Different-Phenotype (%)” value [4] of the same compound?
A: Its value is 1%.

Q: And the “Population Mitotic Cells (%)” value [4]?
A: The value was 62% and 85%.

Q: What about the “Population Normal (%)” value [4] of the same compound?
A: Its value is 99% and 100%.

Q: And the “Population Pyknosed Nuclei (%)” value [4]?
A: Its value is 16% and 6%.

Q: And the “Population Tubulin-Different-Phenotype (%)” value [4]?
A: Its value is 10% and 5%.

Q: And the “Total Cell Count” value [4]?
A: Its value is 209 and 225.

Q: What about the “Population Apoptotic (%)” value [5] of the same compound?
A: The value was 56% and 77%.

Q: And the “Population Fragmented Nuclei (%)” value [5]?
A: Its value is 12% and 14%.

Q: And the “Population Healthy Nuclei (%)” value [5]?
A: Its value is 82% and 73%.

Q: What about the “Population Hoechst High Intensity Objects (%)” value [5] of the same compound?
A: Its value is 0%.

Q: And the “Population Membrane Permeable-Phenotype (%)” value [5]?
A: The value was 4%.

Q: What about the “Population Mitochondria Different-Phenotype (%)” value [5] of the same compound?
A: Its value is 0%.

Q: What about the “Population Mitotic Cells (%)” value [5] of the same compound?
A: Its value is 43% and 22%.

Q: What about the “Population Normal (%)” value [5] of the same compound?
A: Its value is 100% and 99%.

Q: And the “Population Pyknosed Nuclei (%)” value [5]?
A: The value was 5% and 12%.

Q: And the “Population Tubulin-Different-Phenotype (%)” value [5]?
A: The value was 5% and 4%.

Q: What about the “Total Cell Count” value [5] of the same compound?
A: Its value is 309 and 221.

Q: And the “Population Apoptotic (%)” value [6]?
A: Its value is 33% and 40%.

Q: And the “Population Fragmented Nuclei (%)” value [6]?
A: The value was 16% and 24%.

Q: What about the “Population Healthy Nuclei (%)” value [6] of the same compound?
A: Its value is 76% and 73%.

Q: What about the “Population Hoechst High Intensity Objects (%)” value [6] of the same compound?
A: The value was 0%.

Q: What about the “Population Membrane Permeable-Phenotype (%)” value [6] of the same compound?
A: The value was 0% and 2%.

Q: And the “Population Mitochondria Different-Phenotype (%)” value [6]?
A: Its value is 0% and 1%.

Q: And the “Population Mitotic Cells (%)” value [6]?
A: Its value is 66% and 60%.

Q: What about the “Population Normal (%)” value [6] of the same compound?
A: The value was 100%.

Q: What about the “Population Pyknosed Nuclei (%)” value [6] of the same compound?
A: The value was 6% and 2%.

Q: What about the “Population Tubulin-Different-Phenotype (%)” value [6] of the same compound?
A: The value was 11% and 7%.

Q: What about the “Total Cell Count” value [6] of the same compound?
A: Its value is 216 and 234.
